Measurements reported in ChEMBL document CHEMBL1949586, “Conicasterol E, a small heterodimer partner sparing farnesoid X receptor modulator endowed with a pregnane X receptor agonistic activity, from the marine sponge Theonella swinhoei” (J Med Chem, 2012).
Active and inactive are the calls of the source. The calls are words filed in the database; no cut-off is given here.

Experiments:
Format in all cases: functional, cell-based
[1] = molecular target: T1, Bile acid receptor (Homo sapiens) (UniProt Q96RI1); assay: Agonist activity at FXR expressed in human HepG2 cells assessed as increase in OSTalpha mRNA level at 10 uM by RT-PCR analysis
T1 sequence (whole entry): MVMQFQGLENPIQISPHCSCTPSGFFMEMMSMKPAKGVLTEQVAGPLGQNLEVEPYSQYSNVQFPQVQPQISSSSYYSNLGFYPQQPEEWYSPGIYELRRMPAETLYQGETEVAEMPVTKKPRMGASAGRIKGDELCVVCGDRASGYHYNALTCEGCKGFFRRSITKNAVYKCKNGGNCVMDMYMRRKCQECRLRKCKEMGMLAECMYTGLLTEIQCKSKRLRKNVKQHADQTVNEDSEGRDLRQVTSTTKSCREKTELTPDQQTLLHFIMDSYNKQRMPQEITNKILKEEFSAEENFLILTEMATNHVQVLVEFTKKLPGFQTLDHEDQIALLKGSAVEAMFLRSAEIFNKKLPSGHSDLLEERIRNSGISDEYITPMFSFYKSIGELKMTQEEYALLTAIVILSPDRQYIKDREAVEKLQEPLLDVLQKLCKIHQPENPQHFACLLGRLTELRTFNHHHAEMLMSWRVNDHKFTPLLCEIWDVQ
Outline: (§1)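 HepG2 cells exposed to 10 μM test agent, alone or with 10 μM CDCA. mRNA was measured by SYBR Green real-time PCR with 50 ng template and 0.2 μM of each primer. Cycling was 95 °C 2 min, then 40 cycles of 95/55/72 °C. Reactions ran in triplicate. CT was normalised to GAPDH, and ΔΔCT was taken against untreated cells. Four experiments were run.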

[2] = molecular target: T1, Bile acid receptor (Homo sapiens); assay: Antagonist activity at FXR expressed in human HepG2 cells assessed as inhibition of CDCA-mediated transactivation at 10 uM after 48 hrs by luciferase reporter gene assay
Outline: (§2)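 Antagonism was tested in the FXR transactivation system: HepG2 cells transfected with FXR, RXR, β-gal and the hsp27 IR1-luciferase reporter. Cells were stimulated 48 h after transfection for 18 h with 10 μM CDCA plus test agent. Luciferase was normalised to β-gal. Four experiments were run.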

[3] = molecular target: T1, Bile acid receptor (Homo sapiens); assay: Agonist activity at FXR expressed in human HepG2 cells at 50 uM after 48 hrs by luciferase reporter gene based transactivation assay
Outline: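 HepG2 cells (5 × 10⁵/well) were transfected using Fugene HD with pSG5-FXR, pSG5-RXR, pCMV-β-gal and the p(hsp27)-TK-LUC reporter (IR1 element). Cells were stimulated 48 h post-transfection for 18 h. Luciferase from lysates was normalised to β-galactosidase activity. Four experiments were run.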

[4] = molecular target: T1, Bile acid receptor (Homo sapiens); assay: Antagonist activity at FXR expressed in human HepG2 cells assessed as inhibition of 6-ECDCA-mediated transactivation at 50 uM after 48 hrs by luciferase reporter gene assay
Outline: (§3)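 The FXR/RXR/hsp27-luciferase HepG2 transfection system was used, with test agent co-administered alongside 6-ECDCA. Stimulation was 18 h, starting 48 h after transfection. Luciferase was normalised to β-galactosidase.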

[5] = molecular target: T1, Bile acid receptor (Homo sapiens); assay: Agonist activity at FXR expressed in human HepG2 cells assessed as increase in CYP7A1 mRNA level at 10 uM by RT-PCR analysis relative to control; outline: as §1
[6] = molecular target: T2, Nuclear receptor subfamily 1 group I member 2 (Homo sapiens, UniProt O75469); assay: Agonist activity at PXR expressed in human HepG2 cells assessed as transactivation […] by luciferase reporter gene assay
T2 sequence (O75469 whole entry): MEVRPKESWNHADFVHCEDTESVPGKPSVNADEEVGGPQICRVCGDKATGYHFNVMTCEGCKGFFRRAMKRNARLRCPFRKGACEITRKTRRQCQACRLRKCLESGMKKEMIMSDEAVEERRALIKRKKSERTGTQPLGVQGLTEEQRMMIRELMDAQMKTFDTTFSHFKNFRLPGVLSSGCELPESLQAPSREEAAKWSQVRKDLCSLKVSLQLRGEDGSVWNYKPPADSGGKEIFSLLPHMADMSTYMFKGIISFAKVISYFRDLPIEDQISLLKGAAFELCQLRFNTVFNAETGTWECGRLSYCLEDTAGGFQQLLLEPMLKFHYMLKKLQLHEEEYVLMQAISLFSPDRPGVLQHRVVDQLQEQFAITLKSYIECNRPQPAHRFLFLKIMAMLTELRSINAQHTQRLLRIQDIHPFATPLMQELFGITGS

[7] = molecular target: T1, Bile acid receptor (Homo sapiens); assay: Agonist activity at FXR expressed in human HepG2 cells assessed as effect on SHP mRNA level at 10 uM by RT-PCR analysis; outline: as §1
[8] = molecular target: T1, Bile acid receptor (Homo sapiens); assay: Agonist activity at FXR expressed in human HepG2 cells assessed as increase in BSEP mRNA level at 10 uM by RT-PCR analysis; outline: as §1
[9] = molecular target: T1, Bile acid receptor (Homo sapiens); assay: Antagonist activity at FXR expressed in human HepG2 cells assessed as inhibition of CDCA-mediated transactivation at 50 uM after 48 hrs by luciferase reporter gene assay; outline: as §2
[10] = molecular target: T2, Nuclear receptor subfamily 1 group I member 2; assay: Antagonist activity at PXR expressed in human HepG2 cells assessed as inhibition of rifaximin-induced CYP3A4 mRNA expression at 50 uM by RT-PCR analysis; settings: hepg2, 50 µM
[11] = molecular target: T1, Bile acid receptor (Homo sapiens); assay: Antagonist activity at FXR expressed in human HepG2 cells assessed as inhibition of 6-ECDCA-mediated transactivation at 10 uM after 48 hrs by luciferase reporter gene assay; outline: as §3

| Activity [1] | inhibition [2] | Activity [3] | inhibition [4] | fold change (FC) [5] | Activity [6] | Activity [7] | inhibition [9] | inhibition (INH) [10] | inhibition [11] | Compound | Activity [8] |
| --- | --- | --- | --- | --- | --- | --- | --- | --- | --- | --- | --- |
| Active | inactive | Active | inactive | 2 | Active | inactive | inactive | Not Active | inactive | C=C1[C@@H](O)CC[C@@]2(C)[C@H]1C[C@@H](O)C1=C3[C@H](O)C[C@H]([C@H](C)CC[C@@H](C)C(C)C)[C@@]3(C)CC[C@@H]12 [CONICASTEROL E] | Active |
| – | – | – | – | – | Active | – | – | – | – | CO[C@H]1/C=C/O[C@@]2(C)Oc3c(C)c(O)c4c(O)c(c5c(nc6cc(C)ccn65)c4c3C2=O)NC(=O)/C(C)=C\C=C\[C@H](C)[C@H](O)[C@@H](C)[C@@H](O)[C@@H](C)[C@H](OC(C)=O)[C@@H]1C [RIFAXIMIN] | – |
